MrgX1 antagonist: antagonists of human MrgX1 receptor | Q96LB2 | MRGX1-HEK293 calcium flux, Fluo-4, BAM8-22 antagonism; active compounds read low | B-score at 10 µM | hit rate 1.3% among 310,000;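 active means calcium-response B-score plate-corrected more than 3 library SD below zero, starting fluorescence within 5 deviations, no agonist response on first addition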;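 further: peak minus trough fluorescence over baseline after final BAM8-22 challenge near maximal dose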
Target sequence (Q96LB2 whole entry, looked up): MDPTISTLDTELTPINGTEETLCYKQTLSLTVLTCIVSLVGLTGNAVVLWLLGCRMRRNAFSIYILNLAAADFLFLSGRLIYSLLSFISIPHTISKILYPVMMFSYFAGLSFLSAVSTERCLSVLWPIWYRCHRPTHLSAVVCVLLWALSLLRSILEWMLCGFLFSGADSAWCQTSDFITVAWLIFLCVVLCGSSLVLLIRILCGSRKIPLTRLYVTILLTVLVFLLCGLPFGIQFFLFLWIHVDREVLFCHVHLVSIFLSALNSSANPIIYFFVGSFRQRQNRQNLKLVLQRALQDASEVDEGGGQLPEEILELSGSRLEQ
MrgX1 ag: human MrgX1 receptor agonism, primary screen; B-score at 10 µM; AID 588627; hit rate 0.44% among 310,000; MrgX1-HEK293 cells, Fluo-4 calcium fluorescence, agonist mode; active compounds read high;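 active means calcium response B-score plate-corrected fluorescence ratio at least 3 library SD, with starting fluorescence B-score inside 5 SD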
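Material: MrgX1-expressing HEK293 cells; input: 15,000 cells per well; doses: test compound given as first of three sequential additions; schedule: overnight plating before 1 h dye loading; technique: Fluo-4 NW calcium-flux fluorescence, kinetic read; evaluation: baseline-normalised fluorescence change ratio, B-scored; control set: plate-wise positive and negative controls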
MrgX1 PAM: allosterically activates human MrgX1 receptor signaling; Q96LB2; MrgX1-HEK293, Fluo-4 calcium flux, FDSS; active compounds read high; B-score at 10 µM; hit rate 0.63% among 310,000; AID 588675;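 active means plate-corrected calcium response at least 3 library SD above typical, normal starting fluorescence, not activating the receptor alone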;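 further: compound read alongside a low EC10 to EC30 dose of BAM8-22 agonist; peak minus trough fluorescence over baseline measured at the second addition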
RGS4 act: RGS4 potentiation or activation | HEK293 M3R/inducible RGS4, carbachol calcium flux Fluo4; active compounds read low | B-score at 10 µM | hit rate 0.92% among 310,000 | AID 463111;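 active means B-score of the integrated calcium signal more than 4 SD below the library mean, with starting fluorescence not abnormally high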;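 further: negative B-score means reduced calcium response which marks RGS4 activation or potentiation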
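System: HEK293 FlpIn-TREx cells, stable M3R, doxycycline-inducible RGS4. Timing: overnight RGS4 induction, 30 min dye load 37 °C, 20 min compound RT. Also added: carbachol, ECmax concentration. Measured by: Fluo4 fluorescence kinetic imaging of calcium. Evaluation: integrated calcium ratio converted to B score.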
RGS4 block: inhibitors of human RGS4. P49798. HEK293 M3R/RGS4 inducible, Fluo-4 calcium flux; active compounds read high; triggered by carbachol at its EC20. B-score at 10 µM. hit rate 0.45% among 310,000;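 active means B-score, a plate-corrected calcium signal, over three deviations above library mean, with baseline fluorescence within five deviations of library mean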;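 further: RGS4 expression induced by doxycycline in cells with stable M3 receptor; B-score is computed from the integrated fluorescence ratio over baseline after carbachol; higher B-score means a larger calcium signal and so more RGS4 inhibition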
Target sequence (P49798 whole entry, looked up): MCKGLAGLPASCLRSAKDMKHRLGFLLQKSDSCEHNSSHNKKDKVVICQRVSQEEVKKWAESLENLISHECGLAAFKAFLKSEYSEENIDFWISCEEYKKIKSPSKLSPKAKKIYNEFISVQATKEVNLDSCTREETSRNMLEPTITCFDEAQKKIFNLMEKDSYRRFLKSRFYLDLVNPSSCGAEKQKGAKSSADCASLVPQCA
RGS4 block valid: RGS4 inhibitor validation. shares compounds with RGS4 block. HEK293 M3R/RGS4, carbachol calcium Fluo-4 fluorescence; carbachol added at its EC20; 0 = buffer wells, 100 = carbachol control. calcium response, % at 10 µM. hit rate 65% among 1,700. AID 492999;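 active means duplicate-averaged calcium response above the buffer-only control mean plus 5 SD of those controls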;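 further: integrated fluorescence ratio F max minus min over baseline F0; higher response in RGS4-induced cells means RGS4 inhibition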
RGS4 uninduced: checks RGS4 inhibitor effects in non-induced HEK293 M3R cells; shares compounds with RGS4 block; carbachol calcium Fluo-4; submaximal (EC20) carbachol stimulus; buffer wells 0%, carbachol control wells 100%; activity (percent), % at 10 µM; hit rate 20% among 1,900; AID 493000; call rule not given here;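 further: RGS4 induction absent so cells express M3R without RGS4; higher means more calcium signal and flags a non-specific hit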
RGS4 inh ctr2: second counter-screen for RGS4 inhibitors: non-induced cells without carbachol; HEK293 M3R/RGS4 non-induced, Fluo-4 calcium, no carbachol; normalised: buffer wells 0%, carbachol wells 100%; hit rate 22% among 1,900; AID 493001; shares compounds with RGS4 block; calcium response (agonist-mode artifact), % at 10 µM;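 active means duplicate-averaged calcium rise in uninduced cells above buffer wells' mean plus 5 SD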
The depositor's hits bear a star; i = inactive; . = no result shown. An excerpt weighted towards active compounds, which were near 3.5% of everything screened.

SMILES | MrgX1 antagonist | MrgX1 ag | MrgX1 PAM | RGS4 act | RGS4 block | RGS4 block valid | RGS4 uninduced | RGS4 inh ctr2
Cc1ccc(C(=O)Nc2nnc(S(=O)(=O)N3CCN(c4ccc(F)cc4)CC3)s2)cc1 | i | i | i | i | i | . | . | .
CCCCC1=CC2=C(c3ccco3)C(=O)C(C)(OC(=O)c3ccc(OC)cc3)C(=O)C2=CN1CCc1ccccn1 (configuration not stated) | i | i | i | i | i | . | 48%* | i
NCc1cc2c3c(c1)CCCN3CCC2 | i | i | i | i | i | . | . | .
C=CCn1c(=O)/c(=C/c2ccc(Cl)cc2)s/c1=C(/C#N)c1nnc2n1CCCCC2 | i | i | i | i | i | . | . | .
NC(=O)CSc1nc(-c2ccccc2Cl)ns1 | i | i | i | i | i | . | . | .
CCOC(=O)N1CCN(Cc2cn[nH]c2-c2ccc(-c3ccccc3)cc2)CC1 | i | i | i | i | 6.4* | 5.5%* | i | i
CCOC(=O)Cn1cc(/C=C/[N+](=O)[O-])c2ccccc21 | i | 33* | i | i | 17* | 56%* | 61%* | 14%*
O=C(O)c1cccc(NC(=S)NC(NC(=O)c2cccc([N+](=O)[O-])c2)C(Cl)(Cl)Cl)c1 (configuration not stated) | i | i | i | i | i | . | . | .
CSCCC(=O)Nc1cc(S(=O)(=O)N2CCOCC2)ccc1N1CCN(C)CC1 | i | i | i | i | i | . | . | .
N#Cc1c(-c2ccco2)cc(-c2ccc(F)cc2)nc1N | i | i | i | i | 6.3* | 7.0%* | i | 24%*
CC1=CC(C)(C)N2C(=O)C3(C(C#N)=C(N)OC4=C3C(=O)CC(C)(C)C4)c3cccc1c32 (configuration not stated) | . | . | . | i | i | . | . | .
CCOc1cc(/C=C2/C(=O)NN(c3cccc(Cl)c3)C2=O)ccc1O | i | i | i | i | 5.7* | 5.0%* | i | 20%*
CC(C)(C)OC(=O)[C@H](Cc1ccccc1)NC(=O)c1nc[nH]c1C(=O)N1CCN(C(=O)OC(C)(C)C)CC1 | i | i | i | i | i | . | . | .
O=C(O)CCCN1C(=O)/C(=C/c2ccc(-c3nc4ccccc4s3)o2)SC1=S | i | i | i | -9.2* | 22* | 8.0%* | i | 389%*
COc1ccc(CN2CCNC(=O)C2CC(=O)NCC(C)(C)N2CCOCC2)cc1C (configuration not stated) | i | i | i | i | i | . | . | .
COc1ccc(S(=O)(=O)N2CCc3cc(OC)c(OC)cc3C2)cc1 | i | i | i | i | i | . | . | .
CCOc1ccc2[nH]cc(C(=O)NCc3ccccc3)c(=O)c2c1 | i | i | i | i | i | . | . | .
O=c1c2cc(Br)ccc2nc(-c2ccccc2)n1O | i | i | i | i | i | . | . | .
CCCSc1cc(N2CCN(C)CC2)nc(-c2ccc(OC)cc2)n1 | i | i | i | i | i | . | . | .
Cc1nc(NC(=O)CSc2nc3cccnc3n2C2CCCCC2)sc1C | i | i | i | i | i | . | i | i
COCc1nnc(NC(=O)CCc2ccccc2)s1 | i | i | i | i | i | . | i | i
Cc1ccc(NCC(=O)N/N=C/c2cc3ccccc3nc2Cl)cc1 | i | i | i | i | 8* | 9.5%* | i | i
Nc1nc(Cl)cc(N2CCC(c3cc(-c4ccc(Cl)cc4Cl)n[nH]3)CC2)n1 | i | i | i | i | 7.3* | 16%* | i | i
COCc1nnc(NC(=O)CCc2ccc(OC)cc2)s1 | i | i | i | i | 5* | 30%* | i | i
CCOc1ccccc1/C=C(\C#N)C(=O)Nc1cccc(C(=O)O)c1 | i | i | i | i | 5* | 14%* | i | i
SMILES | MrgX1 antagonist | MrgX1 ag | MrgX1 PAM | RGS4 act | RGS4 block | RGS4 block valid | RGS4 uninduced | RGS4 inh ctr2
C/C(=N\N=C(/N)SC1CC(=O)N(c2ccccc2)C1=O)c1cccs1 (configuration not stated) | i | i | i | i | i | . | i | i
OCC1OC(n2cnc3c(NC4CCCCC4)ncnc32)C(O)C1O (configuration not stated) | i | i | i | i | i | . | 48%* | i
CNS(=O)(=O)c1ccc(C(C)(C)C)cc1 | i | i | i | i | i | . | . | .
COC(=O)c1sc(N2C(=O)C(=O)/C(=C(/O)c3ccccc3)C2c2ccco2)nc1C (configuration not stated) | i | i | i | i | i | i | i | i
CNC(=O)COc1ccc(S(=O)(=O)Nc2ccc(C)cc2)cc1 | i | i | i | i | i | . | . | .
Cc1cccc(CN2[C@@H](CC(C)C)COCCS2(=O)=O)c1 | i | i | i | i | i | . | . | .
Cc1ccc(-c2nc3cc(Br)cnc3nc2-c2ccc(C)cc2)cc1 | i | i | i | i | i | . | . | .
COCCNC(=S)N(CCCN(C)C)Cc1cc2cc3c(cc2[nH]c1=O)OCCO3 | i | i | i | i | i | i | i | i
O=C(CN1C(=O)S/C(=C\C=C\c2ccccc2)C1=O)Nc1ccc(O)cc1 | i | i | i | i | i | i | i | 7.5%*
CC1(C)CC(=O)c2sc(NC(=O)CCS(=O)(=O)c3ccccc3)nc2C1 | i | i | i | i | 4.7* | 7.5%* | i | i
Clc1ccc(Sc2cc(N3CCOCC3)nc(-c3ccccc3)n2)cc1 | i | i | i | i | 7.7* | 14%* | i | i
O=C(Cc1ccc(Br)c2ccccc12)N/N=C/c1ccccn1 | i | i | i | i | 5* | 62%* | i | i
O=C(O)CN1C(=O)/C(=C/c2ccccc2Cl)Oc2ccccc21 | i | i | i | i | 6.5* | 22%* | 31%* | i
O=C1/C(=C/c2ccc([N+](=O)[O-])cc2)C=C(c2ccccc2)N1c1ccc(O)cc1 | i | i | i | i | 5.1* | 9.0%* | i | i
COc1ccc(N2CCN(CC(=O)Nc3cccc(S(=O)(=O)N4CCOCC4)c3)CC2)cc1 | i | i | i | i | i | . | . | .
CCOC(=O)c1c(-c2ccccc2)csc1NC(=O)CSc1nc(N)cc(N)n1 | i | i | i | i | 5.5* | 6.0%* | i | i

Screening results as filed in PubChem.
